pEC50: −log10 of the molar value.
Columns and labels:
[1] = molecular target: 5-hydroxytryptamine receptor 2A (Homo sapiens, UniProt P28223); assay: Agonist activity at recombinant human 5-HT2A receptor expressed in HEK293E cells assessed as induction of intracellular Ca2+ levels after 90 secs by Fluo-4-dye based FLIPR assay; type: cell-based, HEK293
Method in brief: (§1)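 HEK293E cells stably expressing human receptor (VNV isoform for 5-HT2C; ~400−795 fmol/mg protein), grown in DMEM with 10% dialyzed FBS and G418. Cells plated at 20 000/well in serum-free DMEM overnight at 37 °C, then loaded 1 h at room temperature with 5 μM Fluo-4 in HBSS/25 mM HEPES. Eleven compound concentrations added on FLIPR, Ca2+ signal read for 90 s. EC50 from a four-parameter logistic fit, at least triplicate.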

[2] = molecular target: T1, 5-hydroxytryptamine receptor 2C (Homo sapiens, UniProt P28335); assay: Agonist activity at recombinant human 5-HT2C receptor expressed in HEK293E cells assessed as induction of intracellular Ca2+ levels after 90 secs by Fluo-4-dye based FLIPR assay; type: functional, cell-based, HEK293; method in brief: as §1
T1 sequence (P28335 whole entry): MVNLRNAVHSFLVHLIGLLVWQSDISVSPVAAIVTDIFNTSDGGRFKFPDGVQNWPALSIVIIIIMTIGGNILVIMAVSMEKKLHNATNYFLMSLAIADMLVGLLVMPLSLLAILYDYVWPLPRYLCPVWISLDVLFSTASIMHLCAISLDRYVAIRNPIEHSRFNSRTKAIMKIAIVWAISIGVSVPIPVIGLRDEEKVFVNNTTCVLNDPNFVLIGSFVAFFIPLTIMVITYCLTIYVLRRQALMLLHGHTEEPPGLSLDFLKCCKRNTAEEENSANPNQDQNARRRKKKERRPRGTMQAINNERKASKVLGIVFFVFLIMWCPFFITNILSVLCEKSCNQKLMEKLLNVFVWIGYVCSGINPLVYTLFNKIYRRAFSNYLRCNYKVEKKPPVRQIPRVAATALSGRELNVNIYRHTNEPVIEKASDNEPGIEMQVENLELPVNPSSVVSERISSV

[3] = molecular target: T2, 5-hydroxytryptamine receptor 2C (Homo sapiens) (UniProt P28335); assay: Intrinsic activity at recombinant human 5-HT2C receptor expressed in HEK293E cells assessed as induction of intracellular Ca2+ levels after 90 secs by Fluo-4-dye based FLIPR assay relative to serotonin; type: functional, cell-based; conditions: HEK293
T2 sequence (whole entry): T1 sequence (P28335 whole entry)
Method in brief: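 FLIPR Fluo-4 Ca2+ assay in HEK293E cells stably expressing the human receptor (VNV isoform for 5-HT2C), eleven-point concentration series, 90 s read. Response normalized to 3 μM serotonin on the same plate (defined as IA = 1). Intrinsic activity taken from a four-parameter logistic fit.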

[4] = molecular target: 5-hydroxytryptamine receptor 2B (Homo sapiens, UniProt P41595); assay: Agonist activity at recombinant human 5-HT2B receptor expressed in HEK293E cells assessed as induction of intracellular Ca2+ levels after 90 secs by Fluo-4-dye based FLIPR assay; type: cell-based, HEK293; method in brief: as §1
Sequence of 5-hydroxytryptamine receptor 2B (P41595 whole entry): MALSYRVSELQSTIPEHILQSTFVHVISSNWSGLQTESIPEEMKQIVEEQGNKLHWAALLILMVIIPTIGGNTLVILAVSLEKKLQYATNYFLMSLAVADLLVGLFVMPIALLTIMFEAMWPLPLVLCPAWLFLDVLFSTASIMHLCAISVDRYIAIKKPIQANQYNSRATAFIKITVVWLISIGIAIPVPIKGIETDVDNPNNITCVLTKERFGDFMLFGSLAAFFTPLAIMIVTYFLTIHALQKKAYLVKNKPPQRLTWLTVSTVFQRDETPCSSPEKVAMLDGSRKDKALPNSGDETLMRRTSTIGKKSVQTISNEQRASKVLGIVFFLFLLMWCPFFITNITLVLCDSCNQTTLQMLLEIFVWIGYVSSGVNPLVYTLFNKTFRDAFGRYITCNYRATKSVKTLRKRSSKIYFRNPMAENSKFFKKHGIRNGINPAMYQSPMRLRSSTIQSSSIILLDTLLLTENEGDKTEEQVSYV

[5] = Metabolic stability in rat liver microsomes assessed as parent compound remaining at […] after 10 mins; type: ADME, microsome; conditions: read-out: Stability
[6] = Metabolic stability in human liver microsomes assessed as parent compound remaining at […] after 10 mins; type: ADME, microsome; conditions: read-out: Stability

Sequence of 5-hydroxytryptamine receptor 2A (P28223 whole entry, canonical isoform): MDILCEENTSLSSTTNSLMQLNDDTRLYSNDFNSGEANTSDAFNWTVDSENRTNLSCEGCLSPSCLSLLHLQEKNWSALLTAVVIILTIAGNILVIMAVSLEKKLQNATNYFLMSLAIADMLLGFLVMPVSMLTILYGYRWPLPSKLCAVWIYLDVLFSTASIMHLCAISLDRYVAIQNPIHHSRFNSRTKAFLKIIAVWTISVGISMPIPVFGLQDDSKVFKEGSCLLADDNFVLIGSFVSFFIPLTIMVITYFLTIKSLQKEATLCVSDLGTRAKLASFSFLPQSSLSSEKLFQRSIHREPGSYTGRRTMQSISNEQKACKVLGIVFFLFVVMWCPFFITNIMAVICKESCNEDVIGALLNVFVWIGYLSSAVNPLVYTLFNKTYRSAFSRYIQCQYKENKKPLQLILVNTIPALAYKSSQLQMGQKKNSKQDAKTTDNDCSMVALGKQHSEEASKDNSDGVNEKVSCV

SMILES | pEC50 [1] | pEC50 [2] | Intrinsic activity [3] | pEC50 [4] | remaining at 10 min [5] [%] | remaining at 10 min [6] [%]
Cc1nc(-c2cccc3ccccc23)sc1C(=O)N(C)CCc1cccnc1 | < 5.00 | 7.41 to 7.42 | 0.7 | < 5.00 | 1 | < 1
Cc1nc(-c2cccc3ccccc23)sc1C(=O)N1CCC(O)CC1 | < 5.00 | 7.33 | 0.9 | < 5.00 | 34 | 84
CCn1nc(-c2cccc3ccccc23)cc1-c1ccccn1 | < 5.30 | 6.21 to 6.24 | 0.8 | < 5.30 |  | 
Cc1cn(-c2cccc3ccccc23)cc1C(=O)N1CCC(CO)CC1 | < 5.00 | 6.36 to 6.43 | 0.7 | < 5.00 | 18 | 67
Cc1cccc(-c2nc(C(=O)N3CCOCC3)cs2)c1C | < 5.00 | 6.15 to 6.30 | 0.7 | < 5.00 |  | 
CCn1nc(-c2cncc3ccccc23)cc1-c1cccnn1 | < 5.00 | 6.28 | 0.7 | < 5.00 |  | 
O=C(c1nc(-c2cccc3ccccc23)cs1)N1CCOCC1 | < 5.00 | 5.79 to 6.14 | 0.6 | < 5.00 |  | 
O=C(c1csc(-c2cccc3ccccc23)n1)N1CCOCC1 | < 5.00 | 5.93 to 6.12 | 0.6 | < 5.00 |  | 
Cc1nc(-c2cccc(Cl)c2Cl)sc1C(=O)N1CCOCC1 | < 5.00 | < 5.00 |  | < 5.00 |  | 
O=C(c1csc(-c2ccc(Cl)cc2Cl)n1)N1CCOCC1 | < 5.00 | < 5.00 |  | < 5.00 |  | 
Cc1nc(-c2cccc3ccccc23)n(C)c1C(=O)N1CCC(CO)CC1 | < 5.00 | 5.73 | 0.4 | < 5.00 |  | 
Cn1cc(-c2cccc3ccccc23)nc1C(=O)N1CCC(CO)CC1 | < 5.00 | 5.45 to 5.74 | 0.7 | < 5.00 |  | 
O=C(c1csc(-c2cccnc2)n1)N1CCOCC1 | < 5.00 | < 5.00 |  | < 5.00 |  | 
O=C(c1csc(-c2cccc(F)c2Cl)n1)N1CCOCC1 | < 5.00 | < 5.00 |  | < 5.00 |  | 
CCn1nc(-c2cccc3ccncc23)cc1-c1ccc(N)nn1 | < 5.00 | 8.15 | 1.1 | < 5.30 |  | 
Cc1nc(-c2cccc3ccccc23)sc1C(=O)N(C)Cc1ccn(C)n1 | < 5.00 | 7.72 to 7.89 | 1 | < 5.00 |  | 
Cc1nc(-c2cccc3ccccc23)sc1C(=O)N(C)CCO | < 5.00 | 7.30 to 7.52 | 0.9 | < 5.00 | 22 | 67
Cn1nc(-c2cccc3ccccc23)cc1-c1cccnn1 | < 5.30 | 7.40 to 7.60 | 1.2 | < 5.00 |  | 12
O=C(c1csc(-c2cccc(Cl)c2Cl)n1)N1CCCCC1 | < 5.00 | 5.43 to 5.51 | 0.3 | < 5.00 |  | 
CCn1nc(-c2ccnc3ccccc23)cc1-c1cccnn1 | < 5.00 | 6.40 to 6.50 | 0.6 | < 5.00 |  | 
CCn1nc(-c2cccc3cnccc23)cc1-c1cccnn1 | < 5.30 | 5.80 | 0.7 | < 5.30 |  | 
O=C(c1cnc(-c2cccc(Cl)c2Cl)s1)N1CCOCC1 | < 5.00 | < 5.00 |  | < 5.00 |  | 
O=C(c1cnc(-c2cccc3ccccc23)s1)N1CCOCC1 | < 5.00 | 5.64 to 5.82 | 0.6 | < 5.00 |  | 
O=C(c1csc(-c2ccccc2Cl)n1)N1CCOCC1 | < 5.00 | 5.34 | 0.1 | < 5.00 |  | 
Cc1sc(-c2cccc3ccccc23)nc1C(=O)N1CCOCC1 | < 5.00 | 5.56 | 0.3 | < 5.00 |  | 

SMILES | pEC50 [1] | pEC50 [2] | Intrinsic activity [3] | pEC50 [4] | remaining at 10 min [5] [%] | remaining at 10 min [6] [%]
CCn1nc(-c2cccc3ccncc23)cc1-c1cccnn1 | < 5.00 | 7.37 to 7.89 | 0.7 | < 5.00 |  | 16
O=C(c1csc(-c2cccc(Cl)c2Cl)n1)N1CC2CC1CO2 (stereo not given) | < 5.00 | 6.50 to 6.89 | 0.8 | < 5.00 |  | 
Cc1cc(-c2cccc3ccccc23)oc1C(=O)N1CCC(CO)CC1 | < 5.00 | 5.70 to 5.99 | 0.7 | < 5.00 |  | 
COCCNC(=O)c1sc(-c2cccc3ccccc23)nc1C | < 5.00 | < 5.00 |  | < 5.00 |  | 
Cc1nc(-c2cccc3ccccc23)sc1C(=O)N1CCNCC1 | < 5.00 | 5.98 | 0.4 | < 5.00 |  | 
O=C(c1csc(-c2cccc(Cl)c2Cl)n1)N1CCCOCC1 | < 5.00 | 6.13 to 6.49 | 0.5 | < 5.00 |  | 
O=C(c1csc(-c2cccc(Cl)c2Cl)n1)N1CCC(O)CC1 | < 5.00 | 6.08 to 6.17 | 0.7 | < 5.00 |  | 
CCn1nc(-c2cccc3ccccc23)cc1-c1ncnn1C | < 5.00 | 6.21 to 6.72 | 0.7 | < 5.00 |  | 4
O=C(c1nc(-c2cccc(Cl)c2Cl)cs1)N1CCOCC1 | < 5.00 | 7.42 to 7.74 | 0.8 | < 5.00 |  | 
CCn1nc(-c2cccc3ccccc23)cc1-c1ncccn1 | < 5.30 | 5.72 to 5.77 | 0.4 | < 5.30 |  | 
CCn1nc(-c2cccc3ccccc23)cc1-c1cccnn1 | 6.05 | 7.82 | 1.2 | < 5.00 |  | 17
CCn1nc(-c2nccc3ccccc23)cc1-c1cccnn1 | < 5.00 | 6.29 to 6.54 | 0.8 | < 5.00 |  | 
CCn1nc(-c2cccc3ccccc23)cc1-c1nnnn1C | 5.60 to 5.74 | 6.35 | 0.6 | < 5.30 |  | 4
Cc1nc(-c2cccc3ccccc23)sc1C(N)=O | < 5.00 | < 5.00 |  | < 5.00 |  | 
CCn1nc(-c2cccc3ccccc23)cc1-c1ccnn1C | < 5.00 | 5.30 to 5.46 | 0.3 | < 5.00 |  | 
Cc1sc(-c2cccc(Cl)c2Cl)nc1C(=O)N1CCOCC1 | < 5.00 | 5.82 | 0.6 | < 5.00 |  | 
O=C(c1nnn(-c2cccc3ccccc23)n1)N1CCC(CO)CC1 | < 5.00 | 5.00 to 5.39 | 0.3 | < 5.00 |  | 
O=C(c1csc(-c2cccc(Cl)c2F)n1)N1CCOCC1 | < 5.00 | 5.62 to 5.90 | 0.3 | < 5.00 |  | 
Cc1nc(-c2cccc3ccccc23)sc1C(=O)N(CCO)C(C)C | < 5.00 | < 5.00 |  | < 5.00 | 7 | 28
Cn1ccnc1-c1cc(-c2cccc3ccccc23)nn1C | 6.90 to 7.03 | 7.06 to 7.24 | 0.9 | < 5.00 |  | 15
CCn1nc(-c2cccc3ccccc23)cc1-c1cncn1C | < 5.00 | 5.36 to 5.41 | 0.2 | < 5.00 |  | 
CCn1nc(-c2cccc3ncccc23)cc1-c1cccnn1 | < 5.00 | 5.33 to 5.34 | 0.3 | < 5.00 |  | 
CCn1nc(-c2cccc3ccccc23)cc1-c1nccn1C | < 5.00 | 7.43 to 7.57 | 0.8 | < 5.00 |  | 5
Cc1nc(-c2cccc3ccccc23)sc1C(=O)N(C)C | < 5.00 | 7.14 to 7.23 | 1 | < 5.00 |  | 

— ChEMBL document CHEMBL4011636, “Utilization of an Active Site Mutant Receptor for the Identification of Potent and Selective Atypical 5-HT2C Receptor Agonists” (J Med Chem, 2017)
